The species named for series [1] is Bos taurus. Put plainly: Induction of bovine tubulin assembly assessed as microtubule formation at 100 to 400 uM after 30 mins by electron microscopy.
The species entered for series [2] is Bos taurus. Put plainly: Induction of bovine tubulin aggregation at 100 to 400 uM after 30 mins by electron microscopy.
Series [3] in a line: Neuroprotective effect against beta-amyloid (25-35)-induced cell death in Sprague-Dawley rat cortical neuron treated 2 hrs before beta-amyloid (25-35) challenge measured after 48 hrs by propidium iodide staining-based fluorescence microscopy. In kind it is functional. To be noted: Cortical neurone. The gist of the method:
(§1)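 Rat cortical neurons from embryonic day 18 Sprague–Dawley fetuses, plated on poly-D-lysine and kept serum-free in DMEM/F12 with N2, were used after 5 days. Compound (0.5–60 nM) was added about 2 h before 10 μM Aβ25–35 or Aβ1–42, preaggregated 24 h at 37 °C in Tris pH 7.4. Vehicle DMSO was ≤0.04%. After 48 h, cells were stained 30 min with 20 μM propidium iodide and 150 nM calcein-AM. Live and dead cells were counted in 6–12 fields from duplicate dishes across at least two preparations (about 1500 cells). Student's t test was used.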

Series [4] has as its system Cortical neurone. Put plainly: Neuroprotective effect against paraquat-induced cell death in Sprague-Dawley rat cortical neuron at 100 nM treated 2 hrs before paraquat challenge measured after 48 hrs by propidium iodide staining-based fluorescence microscopy. In kind it is functional.
For series [5], the species on record is Bos taurus. As to the kind of experiment: Induction of P-gp-mediated rhodamine 123 uptake in BBMEC at 1 to 50 uM. The gist of the method: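 Primary bovine brain microvessel endothelial cells in 24-well plates were rinsed and equilibrated 10 min in warm PBSA. They were preincubated 30 min at 37 °C with compound at 1–50 μM, then given 5 μM rhodamine 123 for 2 h. Cells were rinsed with ice-cold PBS and lysed in 0.5% Triton X-100/0.2 M NaOH. Rhodamine 123 fluorescence was normalized to BCA protein. Cyclosporine A served as positive control.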

Series [6] in a line: Apparent passive permeability from abluminal to luminal side of BBMEC at 10 uM up to 1.5 hrs. In kind it is ADME, Bos taurus. The following applies: cattle. The gist of the method:
(§2)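 Bovine brain microvessel endothelial cell monolayers, confluent on 0.4 μm polycarbonate membranes coated with collagen and fibronectin, mounted in side-by-side diffusion chambers with PBSA. The donor side (luminal or abluminal) received 10 μM unlabeled compound plus trace tritiated compound. Receiver samples were taken at time points up to 90 min and counted by liquid scintillation.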

The species named for series [7] is Bos taurus. Put plainly: Stabilization of bovine microtubule against cold-induced […] assessed as pelleted protein level at 400 uM by centrifugation assay.
The species named for series [8] is Bos taurus. As to the kind of experiment: Induction of bovine tubulin assembly assessed as microtubule formation at 200 to 400 uM after 30 mins by DAPI staining-based fluorescence assay in absence of GTP. The gist of the method:
(§3)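 DAPI fluorescence assembly assay: bovine brain microtubule protein (containing MAPs) at 2 mg/mL in PEM buffer (0.1 M PIPES, 1 mM MgSO4, 1 mM EGTA, pH 6.9), 4% DMSO and 10 μM DAPI, without GTP, with varying compound concentrations. Plates were incubated 30 min at 37 °C and fluorescence was read. Values were corrected for a no-compound control and expressed relative to the maximum given by 25 μM paclitaxel.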

For series [9], the system named is Cortical neurone. As to the kind of experiment: Neuroprotective effect against beta-amyloid (1-42)-induced cell death in Sprague-Dawley rat cortical neuron at 0.5 to 60 nM treated 2 hrs before beta-amyloid (1-42) challenge measured after 48 hrs by propidium iodide staining-based fluorescence microscopy. In kind it is functional. The gist of the method:
as §1

Series [10] can be described thus: Apparent passive permeability from luminal to abluminal side of BBMEC at 10 uM up to 1.5 hrs. The following applies: cattle. In kind it is ADME, Bos taurus. The method, boiled down: as §2
The species entered for series [11] is Bos taurus. As to the kind of experiment: Displacement of [3H]paclitaxel from bovine microtubule at 400 uM. The gist of the method: (§4)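 Competitive binding: microtubules were formed from bovine brain microtubule protein (2 mg/mL) in PEM buffer with 0.5 mM GTP. Conditions were 100 μM tritiated compound with 0–40 μM paclitaxel, or 20 μM [3H]paclitaxel with 0–400 μM competitor, at 37 °C for 10 min. Pellets were spun at 100000g for 4 min, dissolved in 0.1 M NaOH, and radioactivity and protein were measured.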
For orientation: In a radioligand displacement assay an active substance lowers the binding of a labelled ligand.

The test system of series [12] is Cortical neurone. Put plainly: Neuroprotective effect against H2O2-induced cell death in Sprague-Dawley rat cortical neuron at 100 nM treated 2 hrs before H2O2 challenge measured after 48 hrs by propidium iodide staining-based fluorescence microscopy. In kind it is functional.
The species named for series [13] is Bos taurus. As to the kind of experiment: Induction of bovine tubulin assembly assessed as microtubule formation at 100 uM after 30 mins by DAPI staining-based fluorescence assay in absence of GTP. The method, boiled down:
as §3

For series [14], the species on record is Bos taurus. Put plainly: Induction of bovine tubulin assembly assessed as formation of pelleted protein at 100 to 400 uM after 30 mins by centrifugation assay relative to paclitaxel in presence of GTP.
Series [15] concerns Cortical neurone. Put plainly: Neuroprotective effect against staurosporine-induced cell death in Sprague-Dawley rat cortical neuron at 100 nM treated 2 hrs before staurosporine challenge measured after 48 hrs by propidium iodide staining-based fluorescence microscopy. In kind it is functional.
Series [16] concerns Cortical neurone. As to the kind of experiment: Neuroprotective effect against thapsigargin-induced cell death in Sprague-Dawley rat cortical neuron at 100 nM treated 2 hrs before thapsigargin challenge measured after 48 hrs by propidium iodide staining-based fluorescence microscopy. In kind it is functional.
For series [17], the species on record is Bos taurus. Put plainly: Displacement of [3H](3R,5S,7as)-(3,5-bis(4-fluorophenyl)tetrahydro-1H-oxazolo[3,4-c]oxazol-7a-yl)methanol from bovine microtubule at 40 uM. The method, boiled down:
as §4

For series [18], the species on record is Bos taurus. Put plainly: Induction of bovine tubulin assembly assessed as microtubule formation at 25 uM after 30 mins by DAPI staining-based fluorescence assay in absence of GTP. The gist of the method:
as §3

The species named for series [19] is Bos taurus. Put plainly: Stabilization of bovine microtubule against cold-induced […] assessed as pelleted protein level at 20 uM by centrifugation assay.

Results on four compounds are retold here after ChEMBL document CHEMBL1156035, “(3R,5S,7as)-(3,5-Bis(4-fluorophenyl)tetrahydro-1H-oxazolo[3,4-c]oxazol-7a-yl)methanol, a novel neuroprotective agent” (J Med Chem, 2009).

pEC50: −log10 of the molar value. Calls of active or inactive are those of the source. No cut-off for these calls is given here.

For the compound `OCC1(CO)COC(c2ccc(F)cc2)N1` (stereo not given), in series [1], the outcome was inactive. The outcome in [2] was Active. Moreover, the pEC50 – broadly, −log10 of the EC50, conventionally taken in molar units – in series [3] was 7.40.

`OCC12CO[C@H](c3ccc(F)cc3)N1[C@@H](c1ccc(F)cc1)OC2` (relative stereo): in [1], the outcome was inactive. Further, in series [2], the result was Active. Further, the negative logarithm of the EC50 (pEC50) in [3] is 7.30.

Regarding `OC[C@]12CO[C@H](c3ccc(F)cc3)N1[C@H](c1ccc(F)cc1)OC2`, the result in series [1], in [5] and in series [8] was inactive. Further, the outcome in series [4], in [2], in [9], in [12], in [13] and in [15] was Active. Further, the result in series [16] was Active. The results for the Papp at 1.5 h, 10 µM in series [6] and in series [10] were 244 ×10⁻⁶ cm/s and 286 ×10⁻⁶ cm/s, respectively. Also, the Activity was found to be 9% in series [7], 40% in series [11] and 10% in series [14]. This compound had a pEC50 in [3] of 8.30.

In the case of `CC(=O)O[C@H]1C(=O)[C@@]2(C)[C@H]([C@H](OC(=O)c3ccccc3)[C@]3(O)C[C@H](OC(=O)[C@H](O)[C@@H](NC(=O)c4ccccc4)c4ccccc4)C(C)=C1C3(C)C)[C@]1(OC(C)=O)CO[C@@H]1C[C@@H]2O`, the Activity in series [17] was determined as 42%; in series [18] it was 20%; in series [19], 79%.
